Source: PubChem (several laboratories)
Bfl-1 A1 inh: inhibitors of the anti-apoptotic protein A1, read as caspase activation. caspase activation, % (concentration not given with the values). MEF A1-2A-BIM cells, Caspase-Glo 3/7 luminescence, 3 h; percent of clofoctol response, vehicle zero. 330,000 tested, 0.066% active. AID 2462;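 active = over half of replicate activation scores above 10%, or exactly half above 10 with the replicate mean above 10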
T cell modulator: T cell immune modulation candidate | AID 2052 | response (vesicle binding), % at 7 µM | 330,000 tested, 0.068% active | 2C CD8+ T cell-vesicle binding, flow cytometry; stronger effect = lower value;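 active = response, share of CD8 T cells binding vesicles, and their 90th percentile fluorescence all below set limits, cut at about 80% in these data, passing the limit was not always enough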;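 note: values below 100% mean blocked vesicle binding to the CD8+ T cells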
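Benchmarks: naked versus QL9-loaded vesicles / Assay system: purified 2C TCR transgenic mouse naive CD8+ T cells / Technique: high-throughput flow cytometry with anti-B7-1 and anti-CD8 staining / Timing: Cell–vesicle co-incubation 1.5 h at 37 °C, staining 20 min on ice / Read-out: percent CD8+ FL2 mean versus row control / Probe or stimulus: QL9-loaded Drosophila micro-vesicles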
NALP1 yeast inh: inhibitors of NALP1 inflammasome in yeast; S. cerevisiae NALP1/ASC/caspase-1 growth, X-gal OD620, 72 h; inhibition, % at 10 µM; 280,000 tested, 0.61% active; AID 2071; in the data active = inhibition mostly above about 24%, no sharp cut-off; inactive = mostly below about 32%
NLRP3 yeast inh: inhibitors of NALP3 inflammasome in yeast. Yeast reconstituted NLRP3/ASC/caspase-1, beta-gal luminescence, 24 h. inhibition, % at 10 µM. 330,000 tested, 0.39% active. AID 2825;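 active = inhibition of 50% or more; inactive = inhibition below 50%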;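 note: plate controls were induced DMSO wells for no effect and uninduced yeast grown without galactose for full effect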
NALP3 yeast conf: NALP3 inhibition confirmation in yeast. 1,300 tested, 81% active. yeast expressing human NALP3, luminescence. inhibition, % at 10 µM. shares compounds with NLRP3 yeast inh; in the data active = inhibition above about 48%
Casp1-ASC yeast: caspase-1-ASC yeast counter-screen hit | shares compounds with NLRP3 yeast inh | yeast expressing Caspase-1-ASC, luminescence counter screen | inhibition, % at 10 µM | 1,000 tested, 66% active | AID 488784
NALP3 retest: confirmation retest of NALP3 inhibitors in yeast | shares compounds with NLRP3 yeast inh | yeast expressing human NALP3, luminescence read-out | inhibition, % at 10 µM | 1,000 tested, 53% active
* = called active by the depositor; i = inactive; · = not tested or not shown. A selection: hits, their analogues and other compounds. The true share with any hit is near 1%. Cut-off read from the data, not from the text of the source, unless noted: active = inhibition above about 50%; inactive = the rest.

SMILES | Bfl-1 A1 inh | T cell modulator | NALP1 yeast inh | NLRP3 yeast inh | others
COc1ccc(Cc2c(O)[nH]c(=S)[nH]c2=O)cc1 | -2.7 | 173.7 | -2.6 | 3.4
CC(=O)O[C@H]1C[C@@H]2CC[C@@H]3[C@H](CC[C@]4(C)C(=O)CC[C@@H]34)[C@@]2(C)C[C@@H]1OC(C)=O | 0.6 | 254.1 | · | 24.2
C/C(=C\c1ccc(N(C)C)cc1)[N+](=O)[O-] | -0.3 | 149.5 | 15.3 | 26.4
CCCCn1c(=O)c(C(=O)NCc2ccncc2)c(O)c2ccccc21 | 0.6 | 77.7* | 15.1 | 12.7
O[C@@H]1CCCN2CCc3c([nH]c4ccccc34)[C@H]12 | 0.3 | 741.1 | · | ·
C=C(C)C(Cc1c(OC)ccc(C(=O)/C=C/c2ccc(O)cc2)c1O)OO (stereo not drawn) | · | 517.7 | · | 44.8
O=c1cccc2n1CC1CNC[C@H]2C1 | 0.0 | 499.6 | · | 19.3
CC1(C)COC(Nc2ccc(Cl)cc2)=N1 | 0.1 | 263.5 | 40.7* | 4.7
COC(=O)C1=C(c2ccc(C(C)=O)cc2)C[C@@H]2CC[C@H]1N2C(=O)NCc1ccc(F)cc1 | 0.1 | 255.4 | · | 8.5
O=C(c1ccccc1)C(CN1CCCC1)c1ccccc1 (stereo not drawn) | 0.2 | 326.2 | 94.2* | ·
CC(=O)N1CC(=O)Nc2ccc(Br)cc2C1c1ccc(F)cc1 (stereo not drawn) | 2.8 | i | 6.4 | 10.9
C[C@]12CCC3C(CC[C@H]4C[C@@H](O)CC[C@]34C)C1[C@H]1CN=N[C@H]1[C@@H]2O (stereo partly drawn) | 0.7 | 687.9 | · | 37.4
Cc1ccc(Cl)cc1N1CCN(CCN)CC1 | 0.6 | 302.4 | 5.4 | 58.7* | NALP3 yeast conf=56.9*;Casp1-ASC yeast=58.4*;NALP3 retest=67.0*
CN1C(=O)C(=Cc2ccccc2OCc2ccc(Cl)cc2)C(=O)N(C)C1=O | -5.0 | 182.6 | 44.3* | 36.3
COc1ccc(NC2=NC(C)(C)CS2)cc1 | -0.3 | 263.4 | -13.1 | -4.8
COc1cccc(C2CC3C(=O)C=CC2N3Cc2ccccc2)c1 (stereo not drawn) | -0.3 | 222.3 | 69.4* | 26.4
CC(=O)NC(Cc1ccc(N(CCCl)CCCl)cc1)C(=O)NC(C(=O)O)C(C)C (stereo not drawn) | 0.9 | 270.6 | -2.9 | 12.3
Cc1cccc(N2C(=O)NC(=O)/C(=C/c3ccc([N+](=O)[O-])o3)C2=O)c1 | -0.4 | 339.2 | 48.3* | ·
CCN1CCN(Cc2cc(Br)ccc2O)CC1 | 0.4 | 122.2 | 43.0* | -0.8
CC(=O)OC(C)(C)/C=C/C(=O)[C@](C)(O)C1[C@H](O)C[C@@]2(C)C3CC=C4C(C[C@H](O)C(=O)C4(C)C)[C@]3(C)C(=O)C[C@]12C (stereo partly drawn) | 20.7* | 218.6 | · | 14.9
Cc1cc(C)nc(N2Cc3ccccc3C2=N)n1 | 0.6 | 502.6 | 8.3 | 12.9
CN1CCN(c2ccc(Cl)cc2N)CC1 | 0.9 | 249.1 | 4.6 | 27.0
Cc1ccc(C)c(Cn2c(C(=O)O)c(C=O)c3ccccc32)c1 | 0.6 | 437.7 | 27.5* | 1.1
COc1ccc(-c2nn(CCC#N)cc2C(=O)Nc2cccc([N+](=O)[O-])c2)cc1OC | -0.2 | 179.9 | -7.5 | 15.5
O=Cc1c(C(=O)O)n(Cc2ccccc2F)c2ccccc12 | 0.0 | 188.3 | 12.3 | 11.1
SMILES | Bfl-1 A1 inh | T cell modulator | NALP1 yeast inh | NLRP3 yeast inh | others
O=C1/C(=C/c2cc3c(cc2Cl)OCO3)N2CCC1CC2 | -0.4 | 223.2 | 46.8* | 7.5
COC(=O)C1=C(c2ccc3ccccc3c2)C[C@@H]2CC[C@H]1N2C(=O)N1CCCC1 | 0.9 | 691.1 | · | 4.6
CCOC(=O)C1(CCc2ccccc2)CCN(Cc2csc(C(C)=O)c2)CC1 | -0.5 | 184.8 | 27.2* | 35.0
COc1cc(/C=C/[N+](=O)[O-])ccc1OC(=O)c1cccnc1 | 8.0* | 105.1 | 16.8 | 41.8
C[C@]1(O)CCC2C3CC[C@H]4C[C@@H](OC(=O)CNC(=O)CN)CC[C@]4(C)C3CC[C@@]21C (stereo partly drawn) | -0.3 | 453.0 | · | 56.5* | NALP3 yeast conf=70.8*
CCCNC1=C(C)C(=O)C2=C(C1=O)C(COC(N)=O)[C@]1(OC)C3NC3CN21 (stereo partly drawn) | 0.8 | 188.4 | 14.2 | 19.0
CN1C(=O)NC(=O)/C(=C\C=C\c2ccccc2[N+](=O)[O-])C1=O | -0.4 | 155.6 | -0.4 | -3.0
Cc1ccc(C[n+]2c(-c3ccc(C)cc3)cc(-c3ccc(C)cc3)cc2-c2ccc(C)cc2)cc1 | 0.5 | 282.3 | · | 77.6* | NALP3 yeast conf=75.8*;Casp1-ASC yeast=71.8*;NALP3 retest=75.3*
Cc1ccc(S(=O)(=O)c2nc(-c3ccccc3Cl)oc2N(C)C2CCN(C)CC2)cc1 | 0.7 | 155.5 | · | 22.4
Cc1ccc(-c2cc(-c3ccc(C)cc3)[n+](-c3ccc(C(=O)O)cc3)c(-c3ccc(C)cc3)c2)cc1 | 0.8 | 324.1 | · | 12.8
CCOC(=O)CC(NC(=O)C(Cc1ccc(N(CCCl)CCCl)cc1)NC(C)=O)C(=O)OCC (stereo not drawn) | 0.6 | 32.7* | 2.5 | -5.5
CN(C)c1ccc(/C=C/[N+](=O)[O-])cc1 | 1.5 | 452.3 | 79.5* | 11.0
CN1C(=O)N(C)C(=O)C2(Cc3cc(NC(=O)c4ccccc4)ccc3N3CCCC32)C1=O (stereo not drawn) | 0.3 | 381.1 | 18.4 | 5.4
Cc1ccc(C2C(=O)NC(=O)NC2=O)cc1 | -0.6 | 356.3 | · | 4.0
CCOC(=O)C1(CCc2ccccc2)CCN(Cc2cccc3c2OCO3)CC1 | 0.1 | 597.2 | -2.7 | 24.3
COc1ccc(NC(=O)c2cn(CCC#N)nc2-c2cccc([N+](=O)[O-])c2)cc1 | 0.5 | 243.3 | · | 9.4
O=C1/C(=C\c2cc3c(cc2Cl)OCO3)N2CCC1CC2 | 0.7 | 261.9 | 44.6* | 5.0
COc1ccc(Oc2cc(NC(=O)c3nn(C)cc3[N+](=O)[O-])cc([N+](=O)[O-])c2)cc1 | 13.5* | 126.2 | -11.6 | 21.7
CC(C)(C)N1Cc2ccccc2C1=N | -0.3 | 706.8 | 42.9* | 15.8
CC1=NOC2(C)Nc3ncnn3C(c3ccccc3)C12 (stereo not drawn) | 0.3 | 300.3 | 35.6* | 12.0
CC1CCC/C=C/C2CC(O)CC2C(O)/C=C/C(=O)O1 (stereo not drawn) | 1.1 | 236.2 | 40.0* | 3.3
CN1CCN(C(=O)O[C@H]2c3nccnc3C(=O)N2c2ccc(Cl)cn2)CC1 | 0.4 | 282.2 | 6.6 | 18.2
C[C@H]1CCC/C=C/C2C[C@H](O)CC2[C@H](O)/C=C/C(=O)O1 (stereo partly drawn) | 2.8 | 115.8 | 12.2 | 9.1
Nc1c2c(nc3sc4c(c13)CCCC4)CCCCC2 | 0.6 | 239.9 | 54.3* | 47.5
